pIC50: −log10 of the molar value.
Columns and labels:
HCT-15 = assay: Cytotoxicity against human HCT15 cells after 2 days by cell counting kit-8 analysis; type: functional, cell-based; details: HCT-15, 48 h
Summary of the method: (§1)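 Cells grown per supplier's instructions, seeded at 2-4 × 10⁴ cells/well and incubated overnight in medium with 10% FBS at 37 °C, 5% CO₂. On day 2, after 4 h FBS starvation, medium was replaced with medium containing graded compound concentrations. Absorbance read at 450 nm. IC50 from a four-parameter logistic fit. Three independent experiments in triplicate, mean ± S.D.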

[1] = target: DNA topoisomerase 2-alpha (Homo sapiens) (UniProt P11388); assay: Inhibition of human DNA topoisomerase-2alpha-mediated relaxation of supercoiled pBR322 at 100 uM after 30 mins using ethidium bromide staining by agarose gel electrophoresis
Summary of the method: (§2)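 200 ng supercoiled pBR322 with 1 unit human topo IIα, with or without compound. Buffer was 10 mM Tris-HCl pH 7.9, 50 mM NaCl, 5 mM MgCl₂, 1 mM EDTA, 1 mM ATP and bovine serum albumin. Incubated 30 min at 30 °C, stopped with EDTA. Products run on 1% agarose gel, 25 V, 4 h, TAE buffer. Compound stocks 20 mM in DMSO.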

T47D = assay: Cytotoxicity against human T47D cells after 2 days by cell counting kit-8 analysis; type: functional, cell-based; details: 48 h; summary of the method: as §1
HEK293 = assay: Cytotoxicity against human HEK293 cells after 2 days by cell counting kit-8 analysis; type: cell-based; details: HEK293, 48 h; summary of the method: as §1
[2] = target: DNA topoisomerase 2-alpha (Homo sapiens) (UniProt P11388); assay: Inhibition of human DNA topoisomerase-2alpha-mediated relaxation of supercoiled pBR322 at 20 uM after 30 mins using ethidium bromide staining by agarose gel electrophoresis; summary of the method: as §2
[3] = target: T1, DNA topoisomerase 1 (Homo sapiens) (UniProt P11387); assay: Inhibition of recombinant human DNA topoisomerase-1-mediated relaxation of supercoiled pBR322 at 100 uM after 30 mins using ethidium bromide staining by agarose gel electrophoresis
T1 sequence (whole entry): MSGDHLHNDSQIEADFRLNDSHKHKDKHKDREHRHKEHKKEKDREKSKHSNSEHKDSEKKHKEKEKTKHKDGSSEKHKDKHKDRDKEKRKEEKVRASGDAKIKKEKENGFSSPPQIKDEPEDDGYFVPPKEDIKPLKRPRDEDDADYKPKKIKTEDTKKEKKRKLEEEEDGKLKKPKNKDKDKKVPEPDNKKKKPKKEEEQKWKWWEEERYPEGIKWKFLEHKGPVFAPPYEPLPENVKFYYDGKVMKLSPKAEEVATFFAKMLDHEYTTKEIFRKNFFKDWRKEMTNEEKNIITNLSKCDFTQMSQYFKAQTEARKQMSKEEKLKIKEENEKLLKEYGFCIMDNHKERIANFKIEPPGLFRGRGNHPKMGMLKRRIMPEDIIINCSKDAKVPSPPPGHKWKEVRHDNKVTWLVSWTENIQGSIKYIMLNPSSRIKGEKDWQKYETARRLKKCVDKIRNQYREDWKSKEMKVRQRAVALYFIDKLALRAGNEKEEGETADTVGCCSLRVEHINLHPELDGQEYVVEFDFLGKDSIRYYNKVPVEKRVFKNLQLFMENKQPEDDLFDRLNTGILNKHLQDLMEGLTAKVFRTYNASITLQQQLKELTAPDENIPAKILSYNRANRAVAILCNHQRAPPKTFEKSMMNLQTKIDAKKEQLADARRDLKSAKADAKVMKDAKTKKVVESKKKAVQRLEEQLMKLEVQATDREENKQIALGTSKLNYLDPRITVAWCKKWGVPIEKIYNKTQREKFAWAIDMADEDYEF
Summary of the method: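 Compounds from 20 mM DMSO stocks. 100 ng pBR322 plasmid DNA with 1 unit recombinant human topo I, with or without compound, 37 °C for 30 min. Relaxation buffer was 10 mM Tris-HCl pH 7.9, 150 mM NaCl, 0.1% BSA, 1 mM spermidine. Relaxation of supercoiled DNA assessed by gel imaging.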

DU-145 = assay: Cytotoxicity against human DU145 cells after 2 days by cell counting kit-8 analysis; type: functional, cell-based; details: DU-145, 48 h; summary of the method: as §1

Chain of DNA topoisomerase 2-alpha (Homo sapiens) (P11388 whole entry): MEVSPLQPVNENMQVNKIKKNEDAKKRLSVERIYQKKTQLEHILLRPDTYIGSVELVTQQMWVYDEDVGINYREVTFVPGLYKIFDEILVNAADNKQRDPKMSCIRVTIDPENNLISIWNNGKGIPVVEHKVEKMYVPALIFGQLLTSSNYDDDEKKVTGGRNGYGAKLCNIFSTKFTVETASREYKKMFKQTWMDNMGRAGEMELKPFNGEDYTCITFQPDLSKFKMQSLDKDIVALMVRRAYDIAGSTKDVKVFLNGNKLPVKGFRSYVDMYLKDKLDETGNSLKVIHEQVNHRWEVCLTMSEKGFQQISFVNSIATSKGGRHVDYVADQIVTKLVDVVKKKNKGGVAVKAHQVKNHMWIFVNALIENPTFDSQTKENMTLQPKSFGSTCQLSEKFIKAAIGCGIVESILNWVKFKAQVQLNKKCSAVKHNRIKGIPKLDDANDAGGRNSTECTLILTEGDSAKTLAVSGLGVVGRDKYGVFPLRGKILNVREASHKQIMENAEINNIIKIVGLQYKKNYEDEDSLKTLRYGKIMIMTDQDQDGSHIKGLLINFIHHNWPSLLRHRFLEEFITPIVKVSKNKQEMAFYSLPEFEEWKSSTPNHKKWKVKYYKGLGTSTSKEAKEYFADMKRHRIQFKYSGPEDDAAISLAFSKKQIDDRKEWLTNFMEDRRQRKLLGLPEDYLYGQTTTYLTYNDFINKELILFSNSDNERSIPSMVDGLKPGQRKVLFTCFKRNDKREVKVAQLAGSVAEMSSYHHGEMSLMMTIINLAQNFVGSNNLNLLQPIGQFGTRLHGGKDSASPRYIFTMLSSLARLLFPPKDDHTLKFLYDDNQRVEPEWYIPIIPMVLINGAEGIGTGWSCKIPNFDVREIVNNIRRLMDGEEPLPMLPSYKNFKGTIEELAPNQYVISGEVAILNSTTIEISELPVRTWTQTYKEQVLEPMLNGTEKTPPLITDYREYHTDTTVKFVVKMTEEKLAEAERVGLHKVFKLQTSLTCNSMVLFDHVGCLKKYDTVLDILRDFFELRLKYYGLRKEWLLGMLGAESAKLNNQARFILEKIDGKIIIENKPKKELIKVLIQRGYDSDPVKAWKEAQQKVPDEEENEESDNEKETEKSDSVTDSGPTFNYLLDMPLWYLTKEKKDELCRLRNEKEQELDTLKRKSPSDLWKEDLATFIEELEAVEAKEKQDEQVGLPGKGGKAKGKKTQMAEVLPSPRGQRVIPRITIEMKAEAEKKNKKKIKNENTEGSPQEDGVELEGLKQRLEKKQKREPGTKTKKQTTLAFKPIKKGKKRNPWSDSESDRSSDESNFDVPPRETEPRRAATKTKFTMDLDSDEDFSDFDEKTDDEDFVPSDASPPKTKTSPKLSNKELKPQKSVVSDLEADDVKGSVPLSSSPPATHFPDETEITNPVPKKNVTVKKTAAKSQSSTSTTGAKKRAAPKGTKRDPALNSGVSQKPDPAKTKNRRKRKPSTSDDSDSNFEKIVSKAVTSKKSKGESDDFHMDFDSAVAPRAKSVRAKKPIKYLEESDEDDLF

Compound: Oc1ccc(-c2cc(-c3cccs3)nc(-c3ccccc3Cl)c2)cc1
- pIC50 (HCT-15): 5.27
- inhibition [1]: 78.3%
- pIC50 (T47D): 5.23
- pIC50 (HEK293): 5.28
- inhibition [2]: 8.2%
- inhibition [3]: 2.2%
- pIC50 (DU-145): 5.38

Compound: Oc1ccc(-c2cc(-c3ccc(Cl)cc3)nc(-c3cccnc3)c2)cc1
- pIC50 (HCT-15): 4.68
- inhibition [1]: 59.1%
- pIC50 (T47D): 4.53
- pIC50 (HEK293): 4.56
- inhibition [2]: 11.9%
- inhibition [3]: 18.8%
- pIC50 (DU-145): 4.64

Compound: Oc1ccc(-c2cc(-c3ccccc3)nc(-c3cccc(Cl)c3)c2)cc1
- pIC50 (HCT-15): 5.21
- inhibition [1]: 76.8%
- pIC50 (T47D): 5.32
- pIC50 (HEK293): 5.55
- inhibition [2]: 0.5%
- inhibition [3]: 0%
- pIC50 (DU-145): 5.27

Compound: Oc1ccc(-c2cc(-c3ccncc3)nc(-c3cccc(Cl)c3)c2)cc1
- inhibition [1]: 0%
- inhibition [3]: 29.2%

Compound: CC[C@@]1(O)C(=O)OCc2c1cc1n(c2=O)Cc2cc3ccccc3nc2-1 [CAMPTOTHECIN]
- pIC50 (HCT-15): 5.86
- pIC50 (T47D): 5.82
- pIC50 (HEK293): 6.00
- pIC50 (DU-145): 5.97

Compound: Oc1cccc(-c2cc(-c3cccs3)nc(-c3ccccc3Cl)c2)c1
- pIC50 (HCT-15): 5.55
- inhibition [1]: 78.9%
- pIC50 (T47D): 5.40
- pIC50 (HEK293): 5.59
- inhibition [2]: 10.7%
- inhibition [3]: 2.7%
- pIC50 (DU-145): 5.77

Compound: Oc1cccc(-c2cc(-c3ccncc3)nc(-c3cccc(Cl)c3)c2)c1
- inhibition [1]: 13.9%
- inhibition [3]: 0%

Compound: Oc1cccc(-c2cc(-c3ccccc3)nc(-c3ccccc3Cl)c2)c1
- pIC50 (HCT-15): 5.53
- inhibition [1]: 83%
- pIC50 (T47D): 5.53
- pIC50 (HEK293): 5.75
- inhibition [2]: 23%
- inhibition [3]: 3.2%
- pIC50 (DU-145): 5.83

Compound: Oc1cccc(-c2cc(-c3ccc(Cl)cc3)nc(-c3cccnc3)c2)c1
- pIC50 (HCT-15): 4.78
- inhibition [1]: 40.4%
- pIC50 (T47D): 4.74
- pIC50 (HEK293): 4.40
- inhibition [2]: 10.6%
- inhibition [3]: 2.8%
- pIC50 (DU-145): 4.57

Compound: Oc1cccc(-c2cc(-c3cccc(Cl)c3)nc(-c3cccs3)c2)c1
- pIC50 (HCT-15): 5.58
- inhibition [1]: 80.4%
- pIC50 (T47D): 5.47
- pIC50 (HEK293): 5.50
- inhibition [2]: 39%
- inhibition [3]: 7.6%
- pIC50 (DU-145): 5.58

Compound: Oc1cccc(-c2cc(-c3cccc(Cl)c3)nc(-c3ccccn3)c2)c1
- inhibition [1]: 2.4%
- inhibition [3]: 0.4%

Compound: Oc1cccc(-c2cc(-c3ccco3)nc(-c3ccccc3Cl)c2)c1
- pIC50 (HCT-15): 5.65
- inhibition [1]: 77.9%
- pIC50 (T47D): 5.70
- pIC50 (HEK293): 5.73
- inhibition [2]: 8.6%
- inhibition [3]: 0%
- pIC50 (DU-145): 5.79

Compound: Oc1ccc(-c2cc(-c3cccc(Cl)c3)nc(-c3ccco3)c2)cc1
- pIC50 (HCT-15): 5.10
- inhibition [1]: 71.3%
- pIC50 (T47D): 5.28
- pIC50 (HEK293): 5.54
- inhibition [2]: 0%
- inhibition [3]: 25.5%
- pIC50 (DU-145): 5.24

Compound: Oc1cccc(-c2cc(-c3ccncc3)nc(-c3ccccc3Cl)c2)c1
- inhibition [1]: 0.7%
- inhibition [3]: 0%

Compound: Oc1ccc(-c2cc(-c3ccc(Cl)cc3)nc(-c3ccco3)c2)cc1
- pIC50 (HCT-15): 5.15
- inhibition [1]: 84.1%
- pIC50 (T47D): 5.20
- pIC50 (HEK293): 5.24
- inhibition [2]: 36.2%
- inhibition [3]: 15.8%
- pIC50 (DU-145): 5.14

Compound: Oc1cccc(-c2cc(-c3cccnc3)nc(-c3ccccc3Cl)c2)c1
- inhibition [1]: 0%
- inhibition [3]: 0%

Compound: Oc1cccc(-c2cc(-c3ccsc3)nc(-c3cccc(Cl)c3)c2)c1
- pIC50 (HCT-15): 5.60
- inhibition [1]: 80.1%
- pIC50 (T47D): 5.45
- pIC50 (HEK293): 5.50
- inhibition [2]: 15.4%
- inhibition [3]: 26.2%
- pIC50 (DU-145): 5.48

Compound: Oc1ccc(-c2cc(-c3ccncc3)nc(-c3ccccc3Cl)c2)cc1
- inhibition [1]: 0%
- inhibition [3]: 9.9%

— ChEMBL document CHEMBL2169746, “Design, synthesis, and antitumor evaluation of 2,4,6-triaryl pyridines containing chlorophenyl and phenolic moiety” (Eur J Med Chem, 2012)
